# hDAT+cocaine: modulates human dopamine transporter uptake under cocaine; Q01959; LLC-PK1 hDAT cells, [14C]-dopamine uptake with cocaine IC80; actives deviate in either direction; B-score at 10 µM; 1.3% of 110,000 active;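 active = Z score or B-score, a plate-position-corrected score, falls beyond the plate's 99.7% confidence bounds, in either direction; inactive = both scores lie inside the 99.7% bounds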;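 also: scored against the spread of the other compound wells on the same plate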
# Target sequence (Q01959 whole entry, looked up): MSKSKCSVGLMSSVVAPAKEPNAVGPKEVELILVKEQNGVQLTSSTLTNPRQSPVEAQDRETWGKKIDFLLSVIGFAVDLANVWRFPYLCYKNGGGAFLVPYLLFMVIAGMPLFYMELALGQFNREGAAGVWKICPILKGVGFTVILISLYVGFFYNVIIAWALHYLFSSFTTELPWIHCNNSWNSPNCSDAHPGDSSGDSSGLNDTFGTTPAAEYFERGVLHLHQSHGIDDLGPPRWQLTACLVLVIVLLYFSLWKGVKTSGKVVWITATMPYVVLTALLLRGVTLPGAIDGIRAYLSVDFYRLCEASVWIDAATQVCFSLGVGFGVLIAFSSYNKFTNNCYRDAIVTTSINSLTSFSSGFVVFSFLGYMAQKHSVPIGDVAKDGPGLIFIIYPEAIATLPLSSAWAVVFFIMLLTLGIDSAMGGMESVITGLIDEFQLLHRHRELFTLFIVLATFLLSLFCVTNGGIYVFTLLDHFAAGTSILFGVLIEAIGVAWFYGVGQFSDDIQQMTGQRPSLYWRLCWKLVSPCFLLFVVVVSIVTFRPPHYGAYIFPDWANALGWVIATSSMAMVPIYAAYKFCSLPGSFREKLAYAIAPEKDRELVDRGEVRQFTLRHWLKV
# AP ELISA ortho: alternative pathway complement inhibition, orthogonal assay | 0.08% of 62,000 active | inhibition, % at 5 µM | Human serum alternative complement pathway, LPS-coated ELISA, C3 deposition; tested in compound mixtures;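 active = inhibition above 30% in each of the two pooled mixtures holding the compound, so the lower value exceeds 30%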;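 also: 0% = serum in Mg-EGTA without compound and 100% = EDTA serum blank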
#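 Medium: diluted human serum in Mg2+-EGTA GVB++. Assay system: human serum complement alternative pathway, C3 deposition onto LPS. Also added: Plate-bound LPS. Technique: Anti-C3 ELISA, OD 450 nm. Measure: percent inhibition. Incubation: 1 h at 37 °C. Dosing: 5 µM each compound, pools of ten, 50 µM per pool.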
# D1 mod: allosterically modulates the human D1 dopamine receptor. P21728. B-score at 10 µM. AID 641. HEK293 D1, CRE-luciferase, dopamine EC30 potentiation; actives deviate in either direction. 5.9% of 58,000 active;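 active = luminescence count or its row- and column-corrected plate score outside the 99.7% band of the plate's sample wells, on either side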
# WNV NS2B-NS3 inh: blocks West Nile virus NS2B-NS3 protease activity | z-score (no concentration beside the values) | 0.18% of 65,000 active | P06935 | AID 577 | WNV NS2B-NS3 protease, fluorogenic substrate Ex360/Em465; stronger effect = lower value; in the data active = z-score below about -3
# D1 PAM confirm: confirmation of human D1 dopamine receptor allosteric modulators. shares compounds with D1 mod. HEK293 D1 CRE-luciferase, dopamine EC30 potentiation; stronger effect = higher value. 88% of 2,200 active. luminescence at 10 µM;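 active = luminescence in either of two replicates above the same-plate mean plus 3 SD of the low-dose dopamine control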
# D1 ag no DA: D1 (human) signaling in absence of dopamine; luminescence at 10 µM; 0.8% of 1,900 active; HEK293 D1 CRE-luciferase, luminescence, no dopamine; stronger effect = higher value; shares compounds with D1 mod; in the data active = luminescence above about 3900
# Isoprot counter: isoproterenol response counter-screen activity for D1 modulators | 63% of 2,200 active | shares compounds with D1 mod | luminescence at 10 µM | HEK293 D1 CRE-luciferase, isoproterenol EC30 counter-screen; stronger effect = higher value;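 active = luminescence in either replicate above plate mean of wells with a partly effective reference agonist dose plus 3 SD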;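 also: isoproterenol raises cAMP through native beta-adrenoceptor Gs so signal bypasses D1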
# * marks the source's active call; other numbers are inactive results; . = no result given. This is one part of a sample in which hits are shown more often than they occur.
SMILES,hDAT+cocaine,AP ELISA ortho,D1 mod,WNV NS2B-NS3 inh,D1 PAM confirm,D1 ag no DA,Isoprot counter
CCCCCn1c(-c2ccco2)nc2nc3ccccc3nc21,.,-10,12*,4.8,18024*,1828,3868*
CCN(CC(=O)Nc1ccc2c(c1)OCCO2)c1nc(-c2cccnc2)nc2ccccc12,2.2,8,3.6*,-1.1,7472*,1256,3272*
Cc1cc(C)n(CC(=O)n2c3c(c4ccccc42)CCCC3)n1,-0.96,-13,5.7*,0.71,11600*,1728,2872
CC(=O)N1CCN=C1SCc1cccc(C(F)(F)F)c1,0.42,20,4.9*,-1.3,10200*,1640,3480*
CC1CCN(c2nc3c(c(=O)[nH]c(=O)n3C)n2Cc2ccccc2Cl)CC1,-0.82,21,6.2*,1.7,14268*,1744,4680*
CN(C)c1nc(Oc2ccc(/C=N/O)cc2)nc(N(C)C)n1,1.6,18,0.98,3,.,.,.
Cc1cc(=O)oc2c(C)c(OCC(=O)N(C)C)ccc12,0.57,6,0.93,-0.13,.,.,.
CCOC(=O)c1c(-c2ccsc2)csc1N,1,6,7.5*,0.04,8708*,1572,2980
CCOC(=O)Cn1c(CN(Cc2ccccc2)Cc2ccccc2)nc2c1c(=O)n(C)c(=O)n2C,3.8*,-11,0.045,-0.06,.,.,.
COCCNC(=O)c1cc(-c2ccccc2)nn1CC1CC(c2cccnc2)=NO1 (stereo unspecified),1.4,.,.,.,.,.,.
Cc1ccc(C(C)C)c(OCC(O)CN2CCOCC2)c1 (stereo unspecified),-0.42,1,0.21,-0.11,.,.,.
Cc1cc(NC(=O)c2ccoc2C)no1,0.22,.,.,.,.,.,.
CSc1nncc(-c2ccc(F)c(F)c2)n1,0.67,17,4.4*,-1.4,11748*,1704,3068
CNc1nc(C)c(C(=O)OCC(=O)OC)s1,-0.43,1,9.4*,1.9,13828*,1716,3336
CCOc1cccc(-c2nnc3n2N=C(c2cc(OC)ccc2OC)CS3)c1,0.69,2,17*,-0.13,13520*,.,10932*
COc1ccc(CCNc2c(N)n(Cc3ccccc3)c(=O)[nH]c2=O)cc1OC,0.66,1,4.7*,0.05,14452*,1596,5560*
CCSc1oc(-c2ccco2)nc1S(=O)(=O)c1ccc(F)cc1,-0.42,4,4.6*,-0.15,11820*,1660,3012
Cc1noc(C)c1CSc1ncnc2ccccc12,-0.98,10,3.9*,-0.59,7560*,1844,3264
CCC(CO)Nc1ncnc2c1cnn2-c1ccc(OC)cc1 (stereo unspecified),-0.78,20,-3,0.48,.,.,.
COc1ccc(S(=O)(=O)Nc2ccc3c(c2)OCO3)cc1C(=O)O,1.2,3,-0.34,-0.21,.,.,.
Cc1ccc(NCc2nnc(SCC(=O)NCc3ccco3)n2CC2CCCO2)cc1Cl (stereo unspecified),0.77,-13,-1.6,-0.08,.,.,.
CN(CC(=O)Nc1ccncc1)S(=O)(=O)c1ccc(Cl)cc1,0.021,4,-0.99,0.18,.,.,.
C/C=C/CSc1nc2c(c(=O)[nH]c(=O)n2C)n1C(C)C,-0.18,-5,6*,0.51,12796*,1768,3356*
CCn1c(SCc2nc(-c3ccc(OC)c(OC)c3)no2)nnc1-c1cccs1,1.9,12,5.3*,-0.54,11432*,1604,3160*
CCOC(=O)c1[nH]c(C)c(C(=O)Nc2ccc3c(c2)OCCO3)c1C,-0.52,7,.,0.11,.,.,.
SMILES,hDAT+cocaine,AP ELISA ortho,D1 mod,WNV NS2B-NS3 inh,D1 PAM confirm,D1 ag no DA,Isoprot counter
Cc1ccc2nc(-c3sc4nc(C)cc(C)c4c3N)[nH]c2c1,-0.53,.,.,.,.,.,.
CCOC(=O)c1sc(Nc2ccccc2)nc1C,1.5,.,.,.,.,.,.
COCCN1CC(O)=C(c2nc3ccccc3c(=O)[nH]2)C1=N,0.008,7,6.8*,-0.5,5256,1884,2836
COC(=O)c1c(NC(=O)Cc2cccs2)sc(C(=O)N2CCCCC2)c1C,-0.94,-4,7.3*,0.15,25076*,1708,7580*
CCS(=O)(=O)c1nc2ccccc2n1Cc1ccccc1Cl,-1.3,14,16*,1.1,16608*,1152,3788*
Cn1c(=O)c2c(-c3ccccc3)n(C3CCCCC3)cc2n(C)c1=O,-0.15,17,4.3,-1,.,.,.
CCC(C(=O)Nc1cc(C)nn1-c1nc(C)cc(C)n1)c1ccccc1 (stereo unspecified),-0.2,-1,9.9*,-0.09,12296*,.,4664*
CCn1cc(C(=O)NCC2CCCO2)c(=O)c2cc(S(=O)(=O)N3CCCCCC3)ccc21 (stereo unspecified),0.63,-2,-0.15,0.66,.,.,.
Cc1noc(C)c1COC(=O)c1ccccc1Oc1ccccc1,-0.17,5,6.1*,0.01,8776*,1556,3864*
COc1cccc(C2=NOC(C(=O)Nc3cccc(C(C)=O)c3)C2)c1OC (stereo unspecified),0.47,10,3.6*,0.4,4760,1744,2552
CC(=O)c1ccc(N2CCCCCC2)c(F)c1,-0.34,23,2.7*,0.05,5360,1576,2716
CNc1nn(-c2cccc(Cl)c2)nc1N,0.67,4,4.2*,-1,8344*,1588,2896
COc1cc(C(=O)NCCOc2cc(C)cc(C)c2)c(Br)c(OC)c1OC,-0.18,.,.,.,.,.,.
CC(C)CCSc1nc(N)c(C#N)cc1C#N,-0.53,-1,7.7*,0.16,14056*,1652,4940*
C[C@H]1O[C@H](O[C@H]2[C@H](O)[C@@H](O)[C@@H](O[C@H]3[C@H](O)[C@@H](O)C(O)O[C@@H]3CO)O[C@@H]2CO)[C@H](O)[C@@H](O)[C@@H]1N[C@H]1C=C(CO)[C@@H](O)[C@H](O)[C@H]1O (stereo partly specified),-0.17,.,.,.,.,.,.
CCCn1c2c(c(O)c(C(=O)NC)c1=O)CCCC2,-0.33,4,4.6*,0.29,9448*,1536,3324
CCc1nc2sc3c(c2c(=O)n1N)CCC3,0.24,-1,2.7,-0.4,.,.,.
CC(C)(C)n1nnnc1CN1C2CCC1CC(NC(=O)Nc1ccccc1)C2 (stereo unspecified),0.52,4,4.8*,-0.67,5228,.,2460
C=CCn1c(C(C)NC(=O)COC)nc2ccccc21 (stereo unspecified),2.3,24,5.4*,1.1,5084,1624,2296
CCn1c(SCC(=O)Nc2cccc(C(C)=O)c2)nnc1C(C)C,0.07,12,-0.45,0.22,.,.,.
O=C(CSc1c2c(nc3ccc(Cl)cc13)CCCC2)N1CCN(C(=O)c2ccco2)CC1,.,14,.,-0.76,.,.,.
Cn1c2c(c3ccccc31)CC/C2=N\O,-1,10,4.7*,-0.92,8132*,1360,3000
COc1ccc(C(=O)Nc2nc3ccccc3[nH]2)cc1OC,0.0062,-6,-1.9,-0.81,.,.,.
CCN=C1SC(CC(=O)NC2CCCCC2)C(=O)N1CC (stereo unspecified),-1.1,-11,0.049,0.95,.,.,.
COc1cc2c(cc1OC)-c1cc(OCc3cccnc3)nc(=O)n1CC2,0.65,15,19*,2.9,25704*,2128,9096*
CCCC(=O)c1ccc(N2CCCCCC2)c(F)c1,0.017,5,0.2,-0.64,.,.,.
